Measurements published in ChEMBL document CHEMBL2406919, “On the antibiotic and antifungal activity of pestalone, pestalachloride A, and structurally related compounds” (2013).
In brackets after ≈: the same amount, converted by molar mass.

Assays:
Assay type in all cases: functional
Fusarium graminearum = assay: Antifungal activity against Gibberella zeae after 3 to 5 days by photometric method; conditions: read-out: ED50 (the source's name)
Summary of the method: (§1)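 Test compound in methanol with alkylaryl polyglycol ether emulsifier dried into wells. Liquid potato dextrose medium holding spores or mycelium of the fungus added. OD620 read before and after 3–5 days shaking at 20 °C, 85% relative humidity. ΔOD against untreated control fitted to a dose–response curve; ED50 (50% growth inhibition) given in ppm (μg/mL).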

[1] = Antifungal activity against Phytophthora cryptogea after 3 to 5 days by photometric method
Summary of the method: (§2)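 Test compound in methanol with alkylaryl polyglycol ether emulsifier was dried in wells, then liquid potato dextrose medium with spores or mycelium of the test organism was added. Incubated 3−5 days shaking at 20 °C, 85% relative humidity. Growth was taken as the change in extinction at 620 nm before and after incubation. ED₅₀ (50% growth inhibition, ppm = μg/mL) came from a dose−response curve against untreated control.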

Fusarium culmorum = assay: Antifungal activity against Fusarium culmorum after 3 to 5 days by photometric method; conditions: read-out: ED50 (the source's name); summary of the method: as §2
Zymoseptoria tritici = assay: Antifungal activity against Septoria tritici after 3 to 5 days by photometric method; conditions: read-out: ED50 (the source's name); summary of the method: as §2
Pyricularia oryzae = assay: Antifungal activity against Pyricularia oryzae after 3 to 5 days by photometric method; conditions: read-out: ED50 (the source's name); summary of the method: as §1
Staphylococcus aureus [2] = assay: Antimicrobial activity against hospital acquired vancomycin-intermediate Staphylococcus aureus Mu50 after 24 hrs by microdilution method; conditions: Mu50, 24 h
Summary of the method: (§3)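 CLSI broth microdilution (M7-A6) with 2-fold serial compound dilutions in Mueller–Hinton broth. Inoculum 10⁵ cfu/mL. Strains came from NARSA, stored at −70 °C and revived on Mueller–Hinton agar days before testing. After 24 h at 37 °C, MIC read as the lowest concentration preventing visible growth. Vancomycin served as control.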

Botrytis cinerea = assay: Antifungal activity against Botrytis cinerea after 3 to 5 days by photometric method; conditions: read-out: ED50 (the source's name); summary of the method: as §2
Pseudomonas fluorescens = assay: Antifungal activity against Pseudomonas fluorescens after 3 to 5 days by photometric method; conditions: read-out: ED50 (the source's name); summary of the method: as §2
Phytophthora infestans = assay: Antifungal activity against Phytophthora infestans after 3 to 5 days by photometric method; conditions: read-out: ED50 (the source's name); summary of the method: as §1
[3] = Antifungal activity against Trametes versicolor after 3 to 5 days by photometric method; summary of the method: as §2
Aspergillus niger = assay: Antifungal activity against Aspergillus niger after 3 to 5 days by photometric method; conditions: read-out: ED50 (the source's name); summary of the method: as §2
[4] = Antifungal activity against Ustilago avenae after 3 to 5 days by photometric method; summary of the method: as §2
[5] = Antifungal activity against Leptosphaeria nodorum after 3 to 5 days by photometric method; summary of the method: as §2
[6] = Antifungal activity against Pyrenophora teres after 3 to 5 days by photometric method; summary of the method: as §2
Staphylococcus aureus [7] = assay: Antimicrobial activity against epidemic community acquired methicillin-resistant Staphylococcus aureus USA300 after 24 hrs by microdilution method; conditions: USA300, 24 h; summary of the method: as §3
Alternaria mali = assay: Antifungal activity against Alternaria mali after 3 to 5 days by photometric method; conditions: read-out: ED50 (the source's name); summary of the method: as §2
Pythium aphanidermatum = assay: Antifungal activity against Pythium aphanidermatum after 3 to 5 days by photometric method; conditions: read-out: ED50 (the source's name); summary of the method: as §2
Staphylococcus aureus [8] = assay: Antimicrobial activity against Staphylococcus aureus ATCC 29213 after 24 hrs by microdilution method; conditions: ATCC 29213, 24 h
Summary of the method: (§4)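 CLSI (M7-A6) broth microdilution with 2-fold serial compound dilutions in Mueller−Hinton broth. Inoculum was 10⁵ cfu/mL, with vancomycin as control. After 24 h at 37 °C, MIC was read as the lowest concentration inhibiting visible growth.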

Bacillus subtilis = assay: Antimicrobial activity against Bacillus subtilis 168 after 24 hrs by broth microdilution method; conditions: subsp. subtilis str. 168 
Summary of the method: (§5)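 CLSI broth microdilution with 2-fold serial compound dilutions in half-concentrated Mueller−Hinton broth. Inoculum was 10⁵ cfu/mL. After 24 h at 37 °C, MIC was read as the lowest concentration inhibiting visible growth.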

Staphylococcus aureus [9] = assay: Antimicrobial activity against methicillin-resistant Staphylococcus aureus LT-1334 after 24 hrs by microdilution method; conditions: LT-1334, 24 h
Summary of the method: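 Broth microdilution per CLSI with 2-fold serial compound dilutions. Growth and testing in half-concentrated Mueller–Hinton broth, inoculum 10⁵ cfu/mL. MIC read after 24 h at 37 °C as the lowest concentration inhibiting visible growth.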

Staphylococcus aureus [10] = assay: Antimicrobial activity against Staphylococcus aureus SG511 after 24 hrs by broth microdilution method; conditions: SG511, 24 h; summary of the method: as §5
Staphylococcus aureus [11] = assay: Antimicrobial activity against community acquired Staphylococcus aureus MW2 after 24 hrs by microdilution method; conditions: MW2, 24 h; summary of the method: as §4

Structure (SMILES) | EC50 (Fusarium graminearum) | ED50 [1] | EC50 (Fusarium culmorum) | EC50 (Zymoseptoria tritici) | EC50 (Pyricularia oryzae) | MIC (Staphylococcus aureus [2]) | EC50 (Botrytis cinerea) | EC50 (Pseudomonas fluorescens) | EC50 (Phytophthora infestans) | ED50 [3] | EC50 (Aspergillus niger) | ED50 [4] | ED50 [5] | ED50 [6] | MIC (Staphylococcus aureus [7]) | EC50 (Alternaria mali) | EC50 (Pythium aphanidermatum) | MIC (Staphylococcus aureus [8]) | other results
COc1c(Cl)c(C)c(Cl)c(O)c1C(=O)c1c(Br)c(O)cc(O)c1Br | > 50 µg/mL | > 50 µg/mL | 0.014 µg/mL (≈ 0.0279 µM) | > 50 µg/mL | > 50 µg/mL | 30 µg/mL (≈ 59.9 µM) | > 50 µg/mL | > 50 µg/mL | > 50 µg/mL | > 50 µg/mL | > 50 µg/mL | > 50 µg/mL | > 50 µg/mL | > 50 µg/mL | 30 µg/mL (≈ 59.9 µM) | > 50 µg/mL | – | – | –
COc1c(Cl)c(C)c(Cl)c(O)c1C1OC(=O)c2c(O)cc(O)c(CC=C(C)C)c21 (racemic) [RAC-PESTALALACTONE] | > 50 µg/mL | 18.9 µg/mL (≈ 43 µM) | > 50 µg/mL | > 50 µg/mL | > 50 µg/mL | – | > 50 µg/mL | > 50 µg/mL | – | 13.1 µg/mL (≈ 29.8 µM) | > 50 µg/mL | > 50 µg/mL | > 50 µg/mL | 4.3 µg/mL (≈ 9.79 µM) | 25 µg/mL (≈ 56.9 µM) | > 50 µg/mL | > 50 µg/mL | – | –
COc1cc(OC)c(Br)c(C(=O)c2c(OC)c(Cl)c(C)c(Cl)c2OC)c1Br | > 50 µg/mL | > 50 µg/mL | 2.2 µg/mL (≈ 4.05 µM) | > 50 µg/mL | 12.6 µg/mL (≈ 23.2 µM) | – | > 50 µg/mL | > 50 µg/mL | – | > 50 µg/mL | > 50 µg/mL | > 50 µg/mL | > 50 µg/mL | 42 µg/mL (≈ 77.3 µM) | – | > 50 µg/mL | > 50 µg/mL | – | –
COc1c(Cl)c(C)c(Cl)c(O)c1C(=O)c1c(C=O)c(O)cc(O)c1CC=C(C)C [PESTALONE] | > 50 µg/mL | 33.9 µg/mL (≈ 77.2 µM) | 0.12 µg/mL (≈ 0.273 µM) | 26.7 µg/mL (≈ 60.8 µM) | 28.6 µg/mL (≈ 65.1 µM) | 10 µg/mL (≈ 22.8 µM) | > 50 µg/mL | > 50 µg/mL | > 50 µg/mL | > 50 µg/mL | > 50 µg/mL | > 50 µg/mL | 22.4 µg/mL (≈ 51 µM) | 2.2 µg/mL (≈ 5.01 µM) | 10 µg/mL (≈ 22.8 µM) | 22.4 µg/mL (≈ 51 µM) | > 50 µg/mL | 16 µg/mL (≈ 36.4 µM) | MIC (Bacillus subtilis): 1.6 µg/mL (≈ 3.64 µM); MIC (Staphylococcus aureus [9]): 6.25 µg/mL (≈ 14.2 µM); MIC (Staphylococcus aureus [10]): 3.1 µg/mL (≈ 7.06 µM)
COc1c(Cl)c(C)c(Cl)c(O)c1C1c2c(CC=C(C)C)c(O)cc(O)c2C(=O)N1C (racemic) | – | – | – | – | – | – | – | – | – | – | – | – | – | – | – | – | – | > 50 µg/mL | MIC (Staphylococcus aureus [11]): > 50 µg/mL
CN[C@H](CC(C)C)C(=O)N[C@H]1C(=O)N[C@@H](CC(N)=O)C(=O)N[C@H]2C(=O)N[C@H]3C(=O)N[C@H](C(=O)N[C@H](C(=O)O)c4cc(O)cc(O)c4-c4cc3ccc4O)[C@H](O)c3ccc(c(Cl)c3)Oc3cc2cc(c3O[C@@H]2O[C@H](CO)[C@@H](O)[C@H](O)[C@H]2O[C@H]2C[C@](C)(N)[C@H](O)[C@H](C)O2)Oc2ccc(cc2Cl)[C@H]1O [VANCOMYCIN] | – | – | – | – | – | – | – | – | – | – | – | – | – | – | 0.25 µg/mL (≈ 0.173 µM) | – | – | – | –
COc1cc(OC)c(CC=C(C)C)c(C(=O)c2c(O)c(Cl)c(C)c(Cl)c2OC)c1C=O | > 50 µg/mL | > 50 µg/mL | 1.2 µg/mL (≈ 2.57 µM) | > 50 µg/mL | 5 µg/mL (≈ 10.7 µM) | 15 µg/mL (≈ 32.1 µM) | > 50 µg/mL | > 50 µg/mL | – | > 50 µg/mL | > 50 µg/mL | > 50 µg/mL | 22.5 µg/mL (≈ 48.1 µM) | 5.4 µg/mL (≈ 11.6 µM) | 10 µg/mL (≈ 21.4 µM) | > 50 µg/mL | 44.4 µg/mL (≈ 95 µM) | – | –
COc1c(Cl)c(C)c(Cl)c(O)c1C1NC(=O)c2c(O)cc(O)c(CC=C(C)C)c21 (racemic) [PESTALACHLORIDE A] | > 50 µg/mL | > 50 µg/mL | 31.9 µg/mL (≈ 72.8 µM) | > 50 µg/mL | > 50 µg/mL | – | > 50 µg/mL | > 50 µg/mL | > 50 µg/mL | > 50 µg/mL | > 50 µg/mL | > 50 µg/mL | > 50 µg/mL | 33.1 µg/mL (≈ 75.5 µM) | – | > 50 µg/mL | > 50 µg/mL | 10 µg/mL (≈ 22.8 µM) | MIC (Staphylococcus aureus [11]): 10 µg/mL (≈ 22.8 µM)
COc1c(Cl)c(C)c(Cl)c(O)c1C1c2c(CC=C(C)C)c(O)cc(O)c2C(=O)N1Cc1ccccc1 (racemic) | – | – | – | – | – | – | – | – | – | – | – | – | – | – | – | – | – | > 50 µg/mL | MIC (Staphylococcus aureus [11]): > 50 µg/mL
COc1c(Cl)c(C)c(Cl)c(O)c1C(=O)c1cc(O)cc2c1CCC(C)(C)O2 | – | – | – | – | – | 7 µg/mL (≈ 17 µM) | – | – | – | – | – | – | – | – | 7 µg/mL (≈ 17 µM) | – | – | – | –
COc1cc(OC)c(CC=C(C)C)c(C(=O)c2c(OC)c(Cl)c(C)c(Cl)c2OC)c1Br | > 50 µg/mL | > 50 µg/mL | > 50 µg/mL | > 50 µg/mL | > 50 µg/mL | – | > 50 µg/mL | > 50 µg/mL | > 50 µg/mL | > 50 µg/mL | > 50 µg/mL | > 50 µg/mL | > 50 µg/mL | > 50 µg/mL | – | > 50 µg/mL | > 50 µg/mL | – | –
COc1c(Cl)c(C)c(Cl)c(O)c1C(=O)c1cc(O)cc(O)c1CC=C(C)C [DEFORMYL-PESTALONE] | – | – | – | – | – | 5 µg/mL (≈ 12.2 µM) | – | – | – | – | – | – | – | – | 5 µg/mL (≈ 12.2 µM) | – | – | – | –
